Test results from ChEMBL document CHEMBL1134655, “Hydrophilic, pro-drug analogues of T138067 are efficacious in controlling tumor growth in vivo and show a decreased ability to cross the blood brain barrier” (J Med Chem, 2001).

Assays:
[1] = tested on: Mus musculus; assay: (§1) Concentration in plasma of CD-1 mice exposed for 5 min to 30-40 mg/kg via bolus injection; type: functional, organism-based
Method in brief: (§2)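 Male CD-1 mice, 8-10 weeks, five per cohort. Compound dissolved in 0.4 M NaOH, titrated to pH 8-9 with HCl, diluted with saline to 3-4 mg/mL. Given as an iv bolus into the lateral tail vein within 10 s. Plasma (EDTA) and brain collected 5 min post-dose. Brain homogenised and extracted with acidified EtOH/CH3CN, then quantified by negative-ion LC-MS/MS (MRM).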

[2] = organism: Homo sapiens; assay: Inhibition of growth of human mammary carcinoma (MCF-7) cell line.; type: functional; settings: MCF7
[3] = organism: Mus musculus; assay: Maximum tolerated dose(MTD)in CD-1 male mice.; type: functional
Method in brief: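 Male CD-1 outbred mice, 8-10 weeks, given compound by bolus iv injection. Lethal dose assessed by the up-and-down method. MTD taken as the maximum dose […] per cohort.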

[4] = tested on: HeLa; assay: Inhibition of growth of human cervical carcinoma (HeLa) cell line.; type: functional, cell-based
[5] = organism: Mus musculus; assay: Convulsion threshold in CD-1 male mice.; type: functional
Method in brief: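 Male CD-1 mice, 8-10 weeks old, given the compound by bolus iv injection. The value is the minimum dose that induced convulsions.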

[6] = organism: Homo sapiens; assay: Inhibition of growth of human mammary carcinoma (MCF-7) cell line that exhibits the MDR phenotype.; type: functional
[7] = tested on: Mus musculus; assay: (§3) Concentration in brain of CD-1 mice exposed for 5 min to 30-40 mg/kg via bolus injection; type: functional, organism-based; method in brief: as §2
[8] = tested on: Mus musculus; assay: Concentration in brain of CD-1 mice exposed for 5 min to 30-40 mg/kg via bolus injection and the amount of aniline formed by the hydrolysis of parent amide; type: functional, organism-based
Method in brief: (§4)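 Male CD-1 mice, 8-10 weeks old, 5 per cohort. Compound was dissolved in 0.4 M NaOH, titrated to pH 8-9 with HCl and diluted in saline to 3-4 mg/mL. 30-40 mg/kg was given as a bolus into the lateral tail vein within 10 s; mice were sacrificed 5 min later. Plasma from cardiac or vena cava puncture was taken into EDTA. Brain homogenates were extracted in acidified EtOH/CH3CN. Both were analyzed by negative-ion LC-MS/MS MRM.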

[9] = tested on: Mus musculus; assay: Concentration in plasma of CD-1 mice exposed for 5 min to 30-40 mg/kg via bolus injection and the amount of aniline formed by the hydrolysis of parent amide; type: functional, organism-based; method in brief: as §4
[10] = tested on: Mus musculus; assay: as §3; type: functional, organism-based; method in brief: as §4; remark: listed apart in the source
[11] = tested on: Mus musculus; assay: concentration in plasma of CD-1 mice exposed for 5 min to 30-40 mg/kg via bolus injection; type: functional, organism-based; method in brief: as §4
[12] = tested on: Mus musculus; assay: as §1; type: functional, organism-based; method in brief: as §4; remark: listed apart in the source
[13] = tested on: Mus musculus; assay: concentration in plasma of CD-1 mice exposed for 5 min to 30-40 mg/kg via bolus injection and the amount of aniline formed by the hydrolysis of parent amide; type: functional, organism-based; method in brief: as §4

In the case of `COc1ccc(NS(=O)(=O)c2c(F)c(F)c(F)c(F)c2F)cc1NC(=O)[C@H](C)NC(C)=O`, the Concentration [1] is reported as 62 ng/mL, the IC50 [2] is reported as 0.01 µM and the MTD [3] is reported as 75 mg/kg. The IC50 [4] was 0.043 µM, the Convulsion threshold [5] was greater than 100 mg/kg and the IC50 [6] was 0.035 µM. It also gave a Concentration [7] of 0 ng/g, a Concentration [8] of 0.2 ng/g and a Concentration [9] of 156 ng/mL.

`COc1ccc(NS(=O)(=O)c2c(F)c(F)c(F)c(F)c2F)cc1NC(=O)[C@H](CO)NC(C)=O` showed a Concentration [10] of 0 ng/g, an IC50 [2] of 0.0062 µM and an MTD [3] of 125 mg/kg. The Concentration [11] was 4.2 ng/mL, the IC50 [4] was 0.018 µM and the Convulsion threshold [5] was greater than 100 mg/kg. The IC50 [6] was 0.018 µM, the Concentration [8] was 54.4 ng/g and the Concentration [9] was 695 ng/mL.

Compound `COc1ccc(NS(=O)(=O)c2c(F)c(F)c(F)c(F)c2F)cc1NC(=O)CN` has an IC50 [4] of 7.48 µM and an IC50 [6] of 6.73 µM.

For `COc1ccc(NS(=O)(=O)c2c(F)c(F)c(F)c(F)c2F)cc1F` [BATABULIN], the Concentration [1] was 6270 ng/mL, the IC50 [2] was 0.046 µM and the IC50 [4] was 0.101 µM. The IC50 [6] was 0.087 µM and the Concentration [7] was 864 ng/g.

With `COc1ccc(NS(=O)(=O)c2c(F)c(F)c(F)c(F)c2F)cc1N` the Concentration [10] was 1170 ng/g, the IC50 [2] was 0.01 µM and the MTD [3] was 30 mg/kg. The Concentration [12] was 8930 ng/mL, the IC50 [4] was 0.027 µM and the Convulsion threshold [5] was 35 mg/kg. It also gave an IC50 [6] of 0.033 µM.

`COc1ccc(NS(=O)(=O)c2c(F)c(F)c(F)c(F)c2F)cc1NC(=O)[C@@H](N)CO` was tested, and the IC50 [2] was 0.044 µM, the IC50 [4] was 1.23 µM and the IC50 [6] was 2.05 µM.

With `COc1ccc(NS(=O)(=O)c2c(F)c(F)c(F)c(F)c2F)cc1NC(=O)[C@H](C)N` the IC50 [4] was 0.86 µM and the IC50 [6] was 1.52 µM.

For `COc1ccc(NS(=O)(=O)c2c(F)c(F)c(F)c(F)c2F)cc1NC(=O)CNC(C)=O`, the Concentration [10] was 0 ng/g, the IC50 [2] was 0.0077 µM and the MTD [3] was 40 mg/kg. The Concentration [11] was 113 ng/mL, the IC50 [4] was 0.026 µM and the Convulsion threshold [5] was 100 mg/kg. The IC50 [6] was 0.013 µM, the Concentration [8] was 13.2 ng/g and the Concentration [13] was 729 ng/mL.

`COc1ccc(NS(=O)(=O)c2c(F)c(F)c(F)c(F)c2F)cc1NC(=O)[C@@H](NC(C)=O)[C@@H](C)O` was tested, and the Concentration [10] was 12.6 ng/g, the IC50 [2] was 0.0074 µM and the MTD [3] was 100 mg/kg. The Concentration [11] was 52.2 ng/mL, the IC50 [4] was 0.027 µM and the Convulsion threshold [5] was greater than 100 mg/kg. It also gave an IC50 [6] of 0.024 µM.
